Test results as given in ChEMBL document CHEMBL1123911, “Dopamine agonists: effects of charged and uncharged analogues of dopamine” (1987).

Legend:
[1] = species: Rattus norvegicus; assay: Ability to inhibit the K+-induced release of [3H]acetylcholine in normal striatal slices at 30 uM; assay type: functional; parameters: scale not given: the % may be the effect or the level left
Method in brief: (§1)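 Striatal slices in Krebs–Ringer bicarbonate with 0.6 mM ascorbic acid, 0.03 mM Na2EDTA and 11 mM glucose, gassed 95% O2/5% CO2, labelled 20 min with [3H]choline, then superfused at 0.5 mL/min. At 55 min, 12.5 mM K+ (Na+ lowered equimolarly) was applied for 10 min, with drug present from 10 min before. Scintillation counting gave fractional tritium release above spontaneous outflow, expressed as % of drug-free control.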

[2] = species: Rattus norvegicus; assay: Ability to inhibit the K+-induced release of [3H]Acetylcholine in dopamine depleted striatal slices at 30 uM; assay type: functional; parameters: scale not given: the % may be the effect or the level left; method in brief: as §1
[3] = species: Rattus norvegicus; assay: Ability to inhibit the K+-induced release of [3H]acetylcholine in normal striatal slices at 1 uM; assay type: functional; parameters: scale not given: the % may be the effect or the level left
Method in brief: (§2)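 Striatal slices in Krebs–Ringer bicarbonate with 0.6 mM ascorbic acid, 0.03 mM Na₂EDTA and 11 mM glucose, gassed with 95% O₂/5% CO₂. Slices were labelled 20 min with [³H]choline, then superfused at 0.5 mL/min. Drug was added 10 min before and during 12.5 mM K⁺ (Na⁺-compensated) for 10 min. K⁺-evoked fractional tritium release above baseline is given as % of drug-free control, ±SEM.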

[4] = species: Rattus norvegicus; assay: Ability to inhibit the K+-induced release of [3H]Acetylcholine in normal striatal slices at 60 uM; assay type: functional; parameters: scale not given: the % may be the effect or the level left; method in brief: as §2
[5] = species: Rattus norvegicus; assay: Ability to inhibit the K+-induced release of [3H]acetylcholine in dopamine depleted striatal slices at 0.1 uM; assay type: functional; parameters: scale not given: the % may be the effect or the level left; method in brief: as §2
[6] = species: Rattus norvegicus; assay: Ability to inhibit the K+-induced release of [3H]acetylcholine in normal striatal slices at 0.1 uM; assay type: functional; parameters: scale not given: the % may be the effect or the level left; method in brief: as §2
[7] = species: Rattus norvegicus; assay: Inhibition of stimulation of [3H]- acetylcholine release in rat striatal tissue; assay type: functional, Striatum; method in brief: as §1

Row | SMILES | Control [1] [%] | Control [2] [%] | other results
1 | C[Se]CCc1ccc(O)c(O)c1 | 95 | – | –
2 | C[S+]([O-])CCc1ccc(O)c(O)c1 (stereo not given) | 101 | – | –
3 | C[N+](C)(C)CCc1ccc(O)c(O)c1.[I-] | 52 | 53 | –
4 | C[S+](C)CCc1ccc(O)c(O)c1.[I-] | 50 | 61 | –
5 | C[N+]1(C)CCc2cccc3c2[C@H]1Cc1ccc(O)c(O)c1-3 | – | – | Control [3]: 59%
6 | NC[C@H](O)c1ccc(O)c(O)c1 [NOREPINEPHRINE] | 101 | – | Control [4]: 85%
7 | CN1CCc2cccc3c2[C@H]1Cc1ccc(O)c(O)c1-3 [APOMORPHINE] | – | – | Control [5]: 56%; Control [6]: 60%
8 | CS(=O)(=O)CCc1ccc(O)c(O)c1 | 122 | – | –
9 | C[S+](C)CC(O)c1ccc(O)c(O)c1.[I-] (stereo not given) | 113 | – | –
10 | C[Se+](C)CCc1ccc(O)c(O)c1.[I-] | 57 | 47 | –
11 | CSCCc1ccc(O)c(O)c1 | 82 | 100 | Inhibition [7]: 18%
12 | NCCc1ccc(O)c(O)c1 [DOPAMINE] | 40 | – | Control [3]: 70%
